According to ChEMBL document CHEMBL3044709, “Antimicrobial furostanol saponins from the seeds of Capsicum annuum L. var. acuminatum” (2002):
Converted amounts (≈) assume the structure as drawn.

Assays:
Assay type in all cases: functional
[1] = test system: Escherichia coli; assay: Antimicrobial activity against Escherichia coli DSM 682 after 48 hr by agar dilution method; conditions: DSM 682, 48 h
Summary of the method: (§1)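 Agar dilution on standard plate count agar: 0.5 mL of a 2-fold serial dilution of sample mixed into 9.5 mL medium, poured into Petri dishes, organism streaked on the surface. Incubated at 28 °C (36 and 48 h). MIC is the lowest tested concentration with no visible growth.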

[2] = test system: Escherichia coli; assay: Antimicrobial activity against Escherichia coli ATCC 35346 after 48 hr by agar dilution method; conditions: ATCC 35346, 48 h; summary of the method: as §1
[3] = test system: Stutzerimonas stutzeri; assay: Antimicrobial activity against Pseudomonas stutzeri ATCC 962 after 48 hr by agar dilution method; conditions: ATCC 962, 48 h; summary of the method: as §1
[4] = test system: Pseudomonas aeruginosa; assay: Antimicrobial activity against Pseudomonas aeruginosa DSM 1117 after 48 hr by agar dilution method; conditions: DSM 1117, 48 h; summary of the method: as §1
[5] = test system: Limosilactobacillus fermentum; assay: Antimicrobial activity against Lactobacillus fermentum DSM 20052 after 48 hr by agar dilution method; conditions: DSM 20052, 48 h; summary of the method: as §1
[6] = test system: Lacticaseibacillus casei; assay: Antimicrobial activity against Lactobacillus casei DSM 20011 after 48 hr by agar dilution method; conditions: DSM 20011, 48 h; summary of the method: as §1
[7] = test system: Lactiplantibacillus plantarum; assay: Antimicrobial activity against Lactobacillus plantarum DSM 20174 after 48 hr by agar dilution method; conditions: DSM 20174, 48 h; summary of the method: as §1
[8] = test system: Lacticaseibacillus rhamnosus; assay: Antimicrobial activity against Lactobacillus rhamnosus DSM 20021 after 48 hr by agar dilution method; conditions: DSM 20021, 48 h; summary of the method: as §1
[9] = test system: Bacillus cereus; assay: Antimicrobial activity against Bacillus cereus DSM 345 after 48 hr by agar dilution method; conditions: DSM 345, 48 h; summary of the method: as §1
[10] = test system: Micrococcus luteus; assay: Antimicrobial activity against Micrococcus luteus DSM 348 after 48 hr by agar dilution method; conditions: DSM 348, 48 h; summary of the method: as §1
[11] = test system: Staphylococcus aureus; assay: Antimicrobial activity against Staphylococcus aureus subsp. aureus DSM 346 after 48 hr by agar dilution method; conditions: DSM 346, 48 h; summary of the method: as §1
[12] = test system: Staphylococcus epidermidis; assay: Antimicrobial activity against Staphylococcus epidermidis DSM 1798 after 48 hr by agar dilution method; conditions: DSM 1798, 48 h; summary of the method: as §1
[13] = test system: Bacillus licheniformis; assay: Antimicrobial activity against Bacillus licheniformis DSM 13=ATCC 14580 after 48 hr by agar dilution method; conditions: DSM 13 = ATCC 14580, 48 h; summary of the method: as §1
[14] = test system: Bacillus subtilis; assay: Antimicrobial activity against Bacillus subtilis DSM 345 after 48 hr by agar dilution method; conditions: DSM 345, 48 h; summary of the method: as §1
[15] = test system: Rhizopus arrhizus; assay: Antimicrobial activity against Rhizopus oryzae ATCC 56536 after 48 hr by agar dilution method; conditions: ATCC 56536, 48 h
Summary of the method: (§2)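 Fungi tested by agar dilution in malt agar. Serial 2-fold sample dilutions (0.5 mL) were mixed with 9.5 mL medium and plated, then streaked with the organism. Incubation at 28 °C for 36 and 48 h. MIC is the lowest tested concentration without growth.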

[16] = test system: Trichoderma viride; assay: Antimicrobial activity against Hypocrea rufa ATCC 28020 after 48 hr by agar dilution method; conditions: ATCC 28020, 48 h; summary of the method: as §2
[17] = test system: Setophoma terrestris; assay: Antimicrobial activity against Setophoma terrestris ATCC 11321 after 48 hr by agar dilution method; conditions: ATCC 11321, 48 h; summary of the method: as §2
[18] = test system: Penicillium expansum; assay: Antimicrobial activity against Penicillium expansum ATCC 7861 after 48 hr by agar dilution method; conditions: ATCC 7861, 48 h; summary of the method: as §2
[19] = test system: Enterococcus faecalis; assay: Antimicrobial activity against Enterococcus faecalis DSM 2570 after 48 hr by agar dilution method; conditions: DSM 2570, 48 h; summary of the method: as §1

| SMILES | MIC [1] [µg/mL] | MIC [2] [µg/mL] | MIC [3] [µg/mL] | MIC [4] [µg/mL] | MIC [5] [µg/mL] | MIC [6] [µg/mL] | MIC [7] [µg/mL] | MIC [8] [µg/mL] | MIC [9] [µg/mL] | MIC [10] [µg/mL] | MIC [11] [µg/mL] | MIC [12] [µg/mL] | MIC [13] [µg/mL] | MIC [14] [µg/mL] | MIC [15] [µg/mL] | MIC [16] [µg/mL] | MIC [17] [µg/mL] | MIC [18] [µg/mL] | MIC [19] [µg/mL] |
| --- | --- | --- | --- | --- | --- | --- | --- | --- | --- | --- | --- | --- | --- | --- | --- | --- | --- | --- | --- |
| C[C@H](CCC1(O)O[C@H]2C[C@H]3[C@@H]4CC[C@H]5C[C@@H](O[C@@H]6O[C@H](CO)[C@H](O[C@@H]7O[C@H](CO)[C@@H](O)[C@H](O[C@@H]8O[C@H](CO)[C@@H](O)[C@H](O)[C@H]8O)[C@H]7O[C@@H]7O[C@H](CO)[C@@H](O)[C@H](O[C@@H]8O[C@H](CO)[C@@H](O)[C@H](O)[C@H]8O)[C@H]7O)[C@H](O)[C@H]6O)[C@H](O)C[C@]5(C)[C@H]4CC[C@]3(C)[C@H]2[C@@H]1C)CO[C@@H]1O[C@H](CO)[C@@H](O)[C@H](O)[C@H]1O (stereo partly specified) [CAPSICOSIDE A] | 1000 (≈ 702 µM) | 1000 (≈ 702 µM) | > 1000 | > 1000 | 1000 (≈ 702 µM) | 1000 (≈ 702 µM) | 1000 (≈ 702 µM) | 1000 (≈ 702 µM) | 1000 (≈ 702 µM) | > 1000 | > 1000 | > 1000 | > 1000 | > 1000 | 1000 (≈ 702 µM) | > 1000 | 1000 (≈ 702 µM) | 1000 (≈ 702 µM) | > 1000 |
| C[C@H](CCC1(O)O[C@H]2C[C@H]3[C@@H]4CC[C@H]5C[C@@H](O[C@@H]6O[C@H](CO)[C@H](O[C@@H]7O[C@H](CO)[C@@H](O)[C@H](O[C@@H]8OC[C@@H](O)[C@H](O)[C@H]8O)[C@H]7O[C@@H]7O[C@H](CO)[C@@H](O)[C@H](O[C@@H]8O[C@H](CO)[C@@H](O)[C@H](O)[C@H]8O)[C@H]7O)[C@H](O)[C@H]6O)CC[C@]5(C)[C@H]4CC[C@]3(C)[C@H]2[C@@H]1C)CO[C@@H]1O[C@H](CO)[C@@H](O)[C@H](O)[C@H]1O (stereo partly specified) [CAPSICOSIDE D] | 1000 (≈ 726 µM) | 1000 (≈ 726 µM) | > 1000 | > 1000 | 1000 (≈ 726 µM) | 1000 (≈ 726 µM) | 1000 (≈ 726 µM) | 1000 (≈ 726 µM) | 1000 (≈ 726 µM) | > 1000 | > 1000 | > 1000 | > 1000 | > 1000 | 1000 (≈ 726 µM) | > 1000 | 1000 (≈ 726 µM) | > 1000 | > 1000 |
| C[C@H](CCC1(O)O[C@H]2C[C@H]3[C@@H]4CC[C@H]5C[C@@H](O[C@@H]6O[C@H](CO)[C@H](O[C@@H]7O[C@H](CO)[C@@H](O)[C@H](O[C@@H]8O[C@H](CO)[C@@H](O)[C@H](O)[C@H]8O)[C@H]7O[C@@H]7O[C@H](CO)[C@@H](O)[C@H](O[C@@H]8O[C@H](CO)[C@@H](O)[C@H](O)[C@H]8O)[C@H]7O)[C@H](O)[C@H]6O)CC[C@]5(C)[C@H]4CC[C@]3(C)[C@H]2[C@@H]1C)CO[C@@H]1O[C@H](CO)[C@@H](O)[C@H](O)[C@H]1O (stereo partly specified) [CAPSICOSIDE G] | 1000 (≈ 710 µM) | 1000 (≈ 710 µM) | > 1000 | > 1000 | 1000 (≈ 710 µM) | 1000 (≈ 710 µM) | 1000 (≈ 710 µM) | 1000 (≈ 710 µM) | 1000 (≈ 710 µM) | > 1000 | > 1000 | > 1000 | > 1000 | > 1000 | 1000 (≈ 710 µM) | 1000 (≈ 710 µM) | 1000 (≈ 710 µM) | 1000 (≈ 710 µM) | > 1000 |
| C[C@H](CCC1(O)O[C@H]2C[C@H]3[C@@H]4CC[C@H]5C[C@@H](O[C@@H]6O[C@H](CO)[C@H](O[C@@H]7O[C@H](CO)[C@@H](O)[C@H](O[C@@H]8OC[C@@H](O)[C@H](O)[C@H]8O)[C@H]7O[C@@H]7O[C@H](CO)[C@@H](O)[C@H](O)[C@H]7O)[C@H](O)[C@H]6O)CC[C@]5(C)[C@H]4CC[C@]3(C)[C@H]2[C@@H]1C)CO[C@@H]1O[C@H](CO)[C@@H](O)[C@H](O)[C@H]1O (stereo partly specified) [TIMOSAPONIN I2] | 1000 (≈ 823 µM) | 1000 (≈ 823 µM) | > 1000 | > 1000 | 1000 (≈ 823 µM) | 1000 (≈ 823 µM) | 1000 (≈ 823 µM) | 1000 (≈ 823 µM) | 1000 (≈ 823 µM) | > 1000 | > 1000 | > 1000 | > 1000 | > 1000 | 1000 (≈ 823 µM) | > 1000 | 1000 (≈ 823 µM) | > 1000 | > 1000 |
